Compound activity from PubChem BioAssay.
Compounds with a hit are over-represented: about 4.1% of the library has one in this group of screens.
MEKK2mut PB1 HTS – MEK5 binding signal on mutant MEKK2 PB1, primary screen, biochemical, multiplex bead flow cytometry, Alexa488-MEK5; Alexa488-MEK5 binding to MEKK2 mutant; percent response, % at 10 µM; 290,000 compounds, 0.35% hits; AID 1530, 2009; in the data active means percent response above about 24%, passing the limit was not always enough
MEKK3 PB1 HTS – modulators of MEKK3-MEK5 PB1 binding, primary screen, biochemical, wildtype MEKK3, multiplex bead flow cytometry, Alexa488-MEK5; Mitogen-activated protein kinase kinase kinase 3 (Homo sapiens), Q99759; bead-based flow cytometry, Alexa488-MEK5 binding to MEKK3; actives lie on both sides; 0 = blocked by unlabeled MEK5, 100 = vehicle; binding response (% of control), % at 10 µM; 290,000 compounds, 1.4% hits; AID 1529, 2009;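 active means binding response more than 3 SD above or below the average of its plate-row segment, actives on both sides; inconclusive means wells at one plate position flagged as instrument error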;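 further: Alexa488 bead fluorescence after subtracting the streptavidin-only scavenger bead signal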
Target sequence (Q99759 whole entry, looked up): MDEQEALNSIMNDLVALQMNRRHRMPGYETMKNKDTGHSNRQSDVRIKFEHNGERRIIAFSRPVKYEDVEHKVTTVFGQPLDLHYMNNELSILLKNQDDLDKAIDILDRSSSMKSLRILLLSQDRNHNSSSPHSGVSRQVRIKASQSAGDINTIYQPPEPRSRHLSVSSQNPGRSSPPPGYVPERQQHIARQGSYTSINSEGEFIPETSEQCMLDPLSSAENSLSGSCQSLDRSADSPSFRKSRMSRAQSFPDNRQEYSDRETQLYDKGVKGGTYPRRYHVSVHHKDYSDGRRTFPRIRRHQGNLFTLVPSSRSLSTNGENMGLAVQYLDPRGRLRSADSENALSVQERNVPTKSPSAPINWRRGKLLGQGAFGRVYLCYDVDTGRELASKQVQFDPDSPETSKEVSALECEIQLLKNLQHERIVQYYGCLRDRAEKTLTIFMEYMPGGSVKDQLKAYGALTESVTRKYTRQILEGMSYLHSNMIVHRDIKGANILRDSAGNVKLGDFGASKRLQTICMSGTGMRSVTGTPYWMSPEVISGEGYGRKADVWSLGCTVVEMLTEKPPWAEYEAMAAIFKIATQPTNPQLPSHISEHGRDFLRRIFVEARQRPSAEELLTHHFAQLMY
FID counter – compounds displacing fluorescent DNA intercalator, primary screen, artefact control for HCV NS3 helicase inhibitor project, biochemical, FID fluorescence; DNA fluorescent intercalator displacement; inhibition, % at 7.9 µM; 290,000 compounds, 0.17% hits; in the data active means inhibition above about 37%;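 further: 0% = vehicle and 100% = reference compound; higher means more ethidium bromide displaced from hairpin DNA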
T cruzi inh – inhibitors of intracellular T. cruzi growth, primary screen, luminescence, NIH3T3 host cells; inhibition, % (no concentration beside the values); 300,000 compounds, 1.4% hits; T. cruzi beta-gal in NIH3T3, 90 h;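 active means mean inhibition across valid replicates above about 55%, limit read from the data; inconclusive means mean below that limit but half or more replicates reach it; inactive means mean below it, under half of replicates reach it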;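 further: signal also drops with host cell toxicity which is not excluded here; 0% = plate median of DMSO wells and 100% = zero luminescence signal; higher percent means less beta-gal luminescence so fewer parasites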
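System: mouse NIH/3T3 fibroblasts infected with β-gal-expressing T. cruzi Tulahuen C4 / Input: NIH/3T3 cells, 5,000 per well / Buffer or medium: Low-serum DMEM with 2% FBS / Probe or stimulus: 5000 reporter trypomastigotes per well / Schedule: ≥90 h infection period, 3 h prior cell attachment / Measured by: GalScreen luminescence, 60 min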
HCV NS3 hel inh – inhibitors of HCV NS3 helicase, primary screen, biochemical, Cy5 molecular beacon fluorescence; NS3 helicase DNA unwinding; inhibition, % at 10.9 µM; 290,000 compounds, 0.56% hits; AID 1800, 2009;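 active means inhibition above the mean of all tested compounds plus 3 SD, set per campaign, cut at about 35% in these data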;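 further: 0% = DMSO wells and 100% = thioflavine S control wells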
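Measured by: Cy5 fluorescence, 0 and 60 min reads / Assay system: NS3 helicase fragment of HCV / Control set: low DMSO, high thioflavine S at 110 µM / Times: 1 h reaction at 25 °C, ATP-initiated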
MEKK2wt PB1 HTS – modulators of MEK5 binding to wildtype MEKK2, primary screen, biochemical, multiplex bead flow cytometry, Alexa488-MEK5; Mitogen-activated protein kinase kinase kinase 2 (Homo sapiens), Q9Y2U5; Alexa488-MEK5 binding to MEKK2 WT; actives lie on both sides; binding response (% of control), % at 10 µM; 290,000 compounds, 1.1% hits; AID 1531, 2009; in the data active means binding response below about 67% or above about 130%; inconclusive means no clear call, values can overlap the other calls; inactive means in between
MEKK2wt confirm – modulators of MEK5 binding to wildtype MEKK2, confirmation, biochemical, single concentration, multiplex bead flow cytometry; shares compounds with MEKK3 PB1 HTS; Alexa488-MEK5 binding to MEKK2 WT; actives lie on both sides; binding response (% of control), % at 10 µM; 5,900 compounds, 2.4% hits; AID 1892, 2009; in the data active means binding response below about 16% or above about 210%; inactive means in between
MEKK2mut confirm – mutant MEKK2 PB1-MEK5 binding signal retest – biochemical, single concentration, multiplex bead flow cytometry, confirmation. shares compounds with MEKK3 PB1 HTS. Alexa488-MEK5 binding to MEKK2 mutant. 5,900 compounds, 2% hits. percent response, % at 10 µM; in the data active means percent response mostly above about 71%, no sharp cut-off; inactive means mostly below about 38%;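 further: higher means compound restores mutant binding toward wildtype level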
MEKK3 confirm – MEKK3 wild-type PB1 binding to MEK5, inhibitors, confirmation, biochemical, bead multiplex flow cytometry, single concentration, wildtype; shares compounds with MEKK3 PB1 HTS; Alexa488-MEK5 binding to MEKK3; hits give low values; binding response (% of control), % at 10 µM; 5,900 compounds, 1.8% hits; AID 1894, 2009;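 active means binding response below 72% of control, or above a set upper limit, though filed actives all read lower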;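 further: 100% = DMSO only wells and 0% = binding blocked by excess unlabeled MEK5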
The depositor's hits bear a star; ! = not confirmed by another sample; [ ] = dose if it differs, or a comment.

For Cc1onc(-c2ccccc2)c1C(=O)N(Cc1ccccc1)C(C)C the results were MEKK2mut PB1 HTS 4, MEKK3 PB1 HTS 107, FID counter -28, T cruzi inh -1, HCV NS3 hel inh -9 and MEKK2wt PB1 HTS 107.
`CCC(=O)NC(=S)Nc1cccc(NC(=O)c2ccccc2)c1` gave MEKK2mut PB1 HTS 0, MEKK3 PB1 HTS 109, FID counter -9, T cruzi inh -6, HCV NS3 hel inh 10 and MEKK2wt PB1 HTS 110.
`CCCCCc1ccc(OCCCC[n+]2ccccc2)c(CCCCC)c1` gave MEKK2mut PB1 HTS 28, MEKK3 PB1 HTS 105, FID counter 23, T cruzi inh 49, HCV NS3 hel inh -52, MEKK2wt PB1 HTS 164*, MEKK2wt confirm 158, MEKK2mut confirm 25 and MEKK3 confirm 111.
Screening COc1ccc(NCC(=O)N/N=C/C=C\c2ccccc2)cc1 returned MEKK2mut PB1 HTS 1, MEKK3 PB1 HTS 98, FID counter -13, T cruzi inh 10, HCV NS3 hel inh -3 and MEKK2wt PB1 HTS 98.
CCCCCc1cc(=O)oc2c(C(CCN3CCCC(C)C3)c3ccc(N(C)C)cc3)c(OC)cc(OC)c12 (stereo unspecified) was read as MEKK2mut PB1 HTS 50*, MEKK3 PB1 HTS 116, T cruzi inh 38, MEKK2wt PB1 HTS 149*, MEKK2wt confirm 178, MEKK2mut confirm 39 and MEKK3 confirm 110.
COc1ccc(/C=N/Nc2cc(C)nc3ccc(Br)cc23)cc1 was read as MEKK2mut PB1 HTS 73*, MEKK3 PB1 HTS 106, FID counter 28, T cruzi inh 59*, HCV NS3 hel inh -53, MEKK2wt PB1 HTS 214*, MEKK2wt confirm 245*, MEKK2mut confirm 120* and MEKK3 confirm 107.
Screening COc1ccc(C(=O)COC(=O)CN2C(=O)c3ccccc3C2=O)c(OC)c1 returned MEKK2mut PB1 HTS 4, MEKK3 PB1 HTS 100, FID counter -14, T cruzi inh 1, HCV NS3 hel inh -2 and MEKK2wt PB1 HTS 106.
CCSc1nnc(NC(=O)[C@H](C)NC(=O)c2ccccc2Cl)s1 was read as MEKK2mut PB1 HTS -2, MEKK3 PB1 HTS 92, FID counter -11, T cruzi inh 13, HCV NS3 hel inh 7 and MEKK2wt PB1 HTS 95.
For CCN(CC)CCNC(=O)c1ccc(NC(=O)Cc2ccccc2F)cc1 the results were MEKK2mut PB1 HTS -3, MEKK3 PB1 HTS 91, FID counter 8, T cruzi inh 7, HCV NS3 hel inh 1 and MEKK2wt PB1 HTS 95.
O=C(NCCNC(=O)c1cc(OCC(F)(F)F)ccc1OCC(F)(F)F)Nc1cccc(C(F)(F)F)c1 was read as MEKK2mut PB1 HTS 11, MEKK3 PB1 HTS 103, FID counter -14, T cruzi inh -24, HCV NS3 hel inh -18, MEKK2wt PB1 HTS 142*, MEKK2wt confirm 111, MEKK2mut confirm 4 and MEKK3 confirm 103.
`CCO[C@H]1OC(C(=O)NCc2nc3ccccc3[nH]2)=C[C@@H](C2CC2)[C@@H]1CCCO` gave MEKK2mut PB1 HTS 12, MEKK3 PB1 HTS 1.0*[inhibitor], FID counter -13, T cruzi inh -20, HCV NS3 hel inh 4, MEKK2wt PB1 HTS 2.0*[inhibitor], MEKK2wt confirm 100, MEKK2mut confirm -2 and MEKK3 confirm 101.
Screening COc1ccc(C(=O)COc2ccc(F)cc2)c(O)c1 returned MEKK2mut PB1 HTS 1, MEKK3 PB1 HTS 91, FID counter -5, T cruzi inh -6, HCV NS3 hel inh 3 and MEKK2wt PB1 HTS 100.
Screening CCN(CC)CCCN(C(=O)c1ccco1)c1nc(-c2ccc(Cl)cc2)cs1 returned MEKK2mut PB1 HTS 39*, MEKK3 PB1 HTS 108, FID counter 27, T cruzi inh 59*, HCV NS3 hel inh -53, MEKK2wt PB1 HTS 169*, MEKK2wt confirm 158, MEKK2mut confirm 29 and MEKK3 confirm 108.
CCOC(=O)C1=C(N)OC2=C(C(=O)CC(C)(C)C2)C1c1ccc(C)s1 (stereo unspecified) was read as MEKK2mut PB1 HTS 0, MEKK3 PB1 HTS 110, FID counter 8, T cruzi inh -9, HCV NS3 hel inh 4 and MEKK2wt PB1 HTS 105.
For CN(C)CCCN(C(=O)CCc1ccccc1)c1nc2ccc(F)cc2s1 the results were MEKK2mut PB1 HTS 5, MEKK3 PB1 HTS 129*, FID counter 13, T cruzi inh 37, HCV NS3 hel inh -72, MEKK2wt PB1 HTS 135, MEKK2wt confirm 144, MEKK2mut confirm 26 and MEKK3 confirm 106.
COC(=O)c1ccc(C)c(-n2c(C)cc(C=O)c2C)c1 was read as MEKK2mut PB1 HTS 0, MEKK3 PB1 HTS 150*, FID counter -2, T cruzi inh -16, HCV NS3 hel inh 5, MEKK2wt PB1 HTS 112, MEKK2wt confirm 97, MEKK2mut confirm 1 and MEKK3 confirm 95.
CC(C)NCC(O)COc1ccc2c(c1)CCC2 (stereo unspecified) was read as MEKK2mut PB1 HTS 1, MEKK3 PB1 HTS 140*, FID counter 2, T cruzi inh -7, HCV NS3 hel inh -3, MEKK2wt PB1 HTS 108, MEKK2wt confirm 95, MEKK2mut confirm -3 and MEKK3 confirm 90.
For CC12CC3CC(C)(C1)CC(C(=O)Nc1nn[nH]n1)(C3)C2 the results were MEKK2mut PB1 HTS 9, MEKK3 PB1 HTS 100, FID counter -17, T cruzi inh -3, HCV NS3 hel inh -2 and MEKK2wt PB1 HTS 103.
For O=c1[nH]c2ccccc2n2cnnc12 the results were MEKK2mut PB1 HTS 6, MEKK3 PB1 HTS 147*, FID counter 1, T cruzi inh -9, HCV NS3 hel inh 3, MEKK2wt PB1 HTS 126, MEKK2wt confirm 100, MEKK2mut confirm 6 and MEKK3 confirm 105.
